Experimental data as given in ChEMBL document CHEMBL1148788 (J Med Chem, 2007).
Active and inactive are the calls of the source. The calls are words filed in the database; no cut-off is given here.

What was measured:
[1] = Displacement of [3H]methyllycaconitine from chimeric alpha-7nAChR K145R mutant /5HT3A receptor in tsA201 cells; format: cell-based, Homo sapiens
Method in brief: (§1)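 tsA-201 cells transiently transfected with 4 µg WT or mutant α7/5-HT3A chimera and assayed 2 days later. Membranes washed twice at 50000g in 50 mM Tris-HCl pH 7.2. Incubated with 0.5 nM [3H]MLA and compound for 2.5 h at room temperature with shaking; nonspecific binding with 5 mM (S)-nicotine. PEI-soaked GF/C filtration, scintillation counting. Ki derived; duplicate, 3–7 experiments.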

[2] = Displacement of [3H]methyllycaconitine from chimeric alpha-7nAChR N107A mutant/5HT3A receptor in tsA201 cells; format: cell-based, Homo sapiens; method in brief: as §1
[3] = Displacement of [3H]methyllycaconitine from chimeric alpha-7nAChR W55A mutant /5HT3A receptor in tsA201 cells; format: cell-based, Homo sapiens; method in brief: as §1
[4] = molecular target: T1, 5-hydroxytryptamine receptor 3A (Homo sapiens, UniProt P46098); assay: Displacement of [3H]GR65630 from human 5HT3A receptor in HEK293 cells; format: cell-based
T1 sequence (P46098 whole entry): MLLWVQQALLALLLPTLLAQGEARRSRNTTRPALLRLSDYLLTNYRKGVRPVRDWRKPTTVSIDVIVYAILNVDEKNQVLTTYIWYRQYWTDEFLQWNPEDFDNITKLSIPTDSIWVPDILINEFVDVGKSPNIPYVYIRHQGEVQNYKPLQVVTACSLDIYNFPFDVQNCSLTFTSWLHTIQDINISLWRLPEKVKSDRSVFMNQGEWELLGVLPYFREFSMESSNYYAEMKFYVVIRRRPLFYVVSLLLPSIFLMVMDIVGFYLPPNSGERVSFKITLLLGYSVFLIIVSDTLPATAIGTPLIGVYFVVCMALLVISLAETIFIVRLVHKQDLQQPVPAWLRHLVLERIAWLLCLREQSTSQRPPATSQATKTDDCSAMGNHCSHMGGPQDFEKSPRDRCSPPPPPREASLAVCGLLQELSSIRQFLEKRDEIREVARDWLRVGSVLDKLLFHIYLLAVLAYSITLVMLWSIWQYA

[5] = Displacement of [3H]methyllycaconitine from chimeric alpha7nAChR K145A mutant/5HT3A receptor in tsA201 cells; format: cell-based, Homo sapiens; method in brief: as §1
[6] = Displacement of [3H]methyllycaconitine from chimeric alpha-7nAChR Y195F mutant/5HT3A receptor in tsA201 cells; format: cell-based, Homo sapiens; method in brief: as §1
[7] = Displacement of [3H]methyllycaconitine from chimeric alpha-7nAChR S148A mutant /5HT3A receptor in tsA201 cells; format: cell-based, Homo sapiens; method in brief: as §1
[8] = molecular target: T1, 5-hydroxytryptamine receptor 3A; assay: Antagonist activity at human 5HT3A receptor expressed in HEK293 cells by FMP assay; format: functional, cell-based
tsA201 [9] = assay: Displacement of [3H]methyllycaconitine from chimeric alpha-7nAChR W55A/Y195A mutant /5HT3A receptor in tsA201 cells; format: cell-based; conditions: Homo sapiens; method in brief: as §1
tsA201 [10] = assay: Displacement of [3H]methyllycaconitine from chimeric alpha-7nAChR W149A mutant/5HT3A receptor in tsA201 cells; format: cell-based; conditions: Homo sapiens; method in brief: as §1
[11] = Displacement of [3H]methyllycaconitine from chimeric alpha-7nAChR Y168A mutant/5HT3A receptor in tsA201 cells; format: cell-based, Homo sapiens; method in brief: as §1
[12] = Displacement of [3H]methyllycaconitine from chimeric alpha7nAChR W55Y mutant/5HT3A receptor in tsA201 cells; format: cell-based, Homo sapiens; method in brief: as §1
[13] = Displacement of [3H]methyllycaconitine from chimeric alpha7nAChR Y195A mutant/5HT3A receptor in tsA201 cells; format: cell-based, Homo sapiens; method in brief: as §1
[14] = molecular target: T2, Neuronal acetylcholine receptor; alpha3/beta4 (Rattus norvegicus, UniProt P04757+P12392); assay: Antagonist activity at rat alpha3beta4 nAChR expressed in HEK293 cells by FMP assay; format: functional, cell-based, Homo sapiens
T2 sequence (P04757 whole entry): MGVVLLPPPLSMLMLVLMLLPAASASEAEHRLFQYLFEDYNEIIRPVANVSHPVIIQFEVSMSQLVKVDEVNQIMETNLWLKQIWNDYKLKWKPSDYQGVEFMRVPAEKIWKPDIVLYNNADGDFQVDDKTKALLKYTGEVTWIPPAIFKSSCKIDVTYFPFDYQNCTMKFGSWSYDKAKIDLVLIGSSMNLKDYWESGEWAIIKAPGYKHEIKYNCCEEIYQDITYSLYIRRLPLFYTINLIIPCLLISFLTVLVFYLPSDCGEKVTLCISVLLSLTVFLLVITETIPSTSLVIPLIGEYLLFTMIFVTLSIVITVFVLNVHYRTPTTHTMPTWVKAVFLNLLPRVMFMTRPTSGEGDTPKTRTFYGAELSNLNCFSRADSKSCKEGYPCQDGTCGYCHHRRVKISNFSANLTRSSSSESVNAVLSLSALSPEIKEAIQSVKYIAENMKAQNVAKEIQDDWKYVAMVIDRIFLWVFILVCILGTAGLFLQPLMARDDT
T2 sequence (P12392 whole entry): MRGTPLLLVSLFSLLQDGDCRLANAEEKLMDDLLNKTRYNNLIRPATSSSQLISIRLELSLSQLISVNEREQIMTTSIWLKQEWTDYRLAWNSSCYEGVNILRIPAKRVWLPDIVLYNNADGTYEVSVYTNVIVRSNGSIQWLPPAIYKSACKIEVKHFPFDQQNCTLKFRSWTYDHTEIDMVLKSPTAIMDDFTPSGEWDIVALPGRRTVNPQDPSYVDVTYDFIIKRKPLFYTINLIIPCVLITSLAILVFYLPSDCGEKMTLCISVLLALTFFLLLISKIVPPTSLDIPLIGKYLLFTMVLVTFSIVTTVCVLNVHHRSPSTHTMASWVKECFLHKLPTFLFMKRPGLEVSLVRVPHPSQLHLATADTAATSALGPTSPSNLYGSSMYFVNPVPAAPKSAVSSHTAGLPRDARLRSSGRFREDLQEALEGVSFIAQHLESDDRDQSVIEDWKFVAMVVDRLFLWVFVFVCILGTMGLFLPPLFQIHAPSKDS

[15] = molecular target: T3, Neuronal acetylcholine receptor subunit alpha-7 (Homo sapiens, UniProt P36544); assay: Displacement of [3H]methyllycaconitine from alpha7 nAChR in tsA201 cells co-expressed with Ric3; format: cell-based
Target sequence in this assay (P36544 whole entry): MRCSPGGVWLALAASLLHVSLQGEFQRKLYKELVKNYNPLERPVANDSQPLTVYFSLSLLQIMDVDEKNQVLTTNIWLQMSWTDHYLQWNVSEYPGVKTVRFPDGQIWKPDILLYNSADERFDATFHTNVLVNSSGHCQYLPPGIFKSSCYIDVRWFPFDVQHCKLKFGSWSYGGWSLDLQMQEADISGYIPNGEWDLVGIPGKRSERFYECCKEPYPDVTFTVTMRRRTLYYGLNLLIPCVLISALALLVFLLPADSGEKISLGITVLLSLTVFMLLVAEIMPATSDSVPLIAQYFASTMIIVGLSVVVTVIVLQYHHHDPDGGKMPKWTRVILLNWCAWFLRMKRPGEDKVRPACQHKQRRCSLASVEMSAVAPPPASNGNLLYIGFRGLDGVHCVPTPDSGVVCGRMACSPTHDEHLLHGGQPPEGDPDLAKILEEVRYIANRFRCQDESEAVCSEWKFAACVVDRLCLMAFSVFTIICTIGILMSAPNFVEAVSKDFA

[16] = Displacement of [3H]methyllycaconitine from chimeric alpha-7nAChR S150A mutant/5HT3A receptor in tsA201 cells; format: cell-based, Homo sapiens; method in brief: as §1
tsA201 [17] = assay: Displacement of [3H]methyllycaconitine from chimeric alpha-7nAChR W149Y mutant/5HT3A receptor W149Y mutant in tsA201 cells; format: cell-based; conditions: Homo sapiens; method in brief: as §1
[18] = molecular target: Neuronal acetylcholine receptor; alpha4/beta4 (Rattus norvegicus, UniProt P09483+P12392); assay: Displacement of [3H]epibatidine from recombinant rat alpha-4-beta-4 nAChr in HEK293 cell line; format: cell-based
Sequence of Neuronal acetylcholine receptor; alpha4/beta4 (P09483 whole entry): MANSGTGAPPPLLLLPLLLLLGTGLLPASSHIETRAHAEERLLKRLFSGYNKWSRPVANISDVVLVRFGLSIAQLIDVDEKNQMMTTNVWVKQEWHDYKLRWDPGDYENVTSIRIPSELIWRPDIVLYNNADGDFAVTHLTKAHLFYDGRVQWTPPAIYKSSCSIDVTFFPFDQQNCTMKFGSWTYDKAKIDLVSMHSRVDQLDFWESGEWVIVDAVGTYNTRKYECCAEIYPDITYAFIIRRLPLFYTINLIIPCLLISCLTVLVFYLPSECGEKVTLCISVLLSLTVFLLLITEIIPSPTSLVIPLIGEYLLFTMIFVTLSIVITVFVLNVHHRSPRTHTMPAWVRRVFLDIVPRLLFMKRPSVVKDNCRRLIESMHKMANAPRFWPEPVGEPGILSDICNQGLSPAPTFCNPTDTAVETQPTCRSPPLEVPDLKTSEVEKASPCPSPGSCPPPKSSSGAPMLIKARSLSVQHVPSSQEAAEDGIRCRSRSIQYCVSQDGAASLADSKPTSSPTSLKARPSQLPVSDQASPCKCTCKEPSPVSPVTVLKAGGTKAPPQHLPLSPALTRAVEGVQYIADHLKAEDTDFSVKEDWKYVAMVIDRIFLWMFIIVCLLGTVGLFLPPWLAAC
Sequence of Neuronal acetylcholine receptor; alpha4/beta4 (P12392 whole entry): as the sequence (P12392 whole entry) above

tsA201 [19] = assay: Displacement of [3H]methyllycaconitine from chimeric alpha-7nAChR Y188A mutant/5-HT3A receptor in tsA201 cells; format: cell-based; conditions: Homo sapiens; method in brief: as §1
[20] = molecular target: Neuronal acetylcholine receptor; alpha4/beta2 (Rattus norvegicus, UniProt P09483+P12390); assay: Displacement of [3H]epibatidine from rat recombinant alpha-4-beta-2 nAChR in HEK293 cell line; format: cell-based
Sequence of Neuronal acetylcholine receptor; alpha4/beta2 (P09483 whole entry): as the sequence (P09483 whole entry) above
Sequence of Neuronal acetylcholine receptor; alpha4/beta2 (P12390 whole entry): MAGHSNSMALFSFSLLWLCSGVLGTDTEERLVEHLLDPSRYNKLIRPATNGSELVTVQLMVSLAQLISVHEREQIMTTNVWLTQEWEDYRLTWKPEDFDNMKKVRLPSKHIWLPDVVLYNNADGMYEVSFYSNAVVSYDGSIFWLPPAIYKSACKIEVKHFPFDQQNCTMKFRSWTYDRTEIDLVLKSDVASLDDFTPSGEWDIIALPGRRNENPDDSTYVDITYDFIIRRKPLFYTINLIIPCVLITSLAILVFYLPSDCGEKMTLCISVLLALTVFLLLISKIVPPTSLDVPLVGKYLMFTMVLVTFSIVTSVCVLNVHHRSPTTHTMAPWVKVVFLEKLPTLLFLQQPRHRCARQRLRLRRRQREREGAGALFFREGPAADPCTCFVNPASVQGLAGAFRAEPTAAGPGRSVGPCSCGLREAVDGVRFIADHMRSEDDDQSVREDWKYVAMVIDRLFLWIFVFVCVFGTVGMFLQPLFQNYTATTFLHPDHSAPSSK

[21] = molecular target: T2, Neuronal acetylcholine receptor; alpha3/beta4; assay: Displacement of [3H]epibatidine from recombinant rat alpha-3-beta-4 nAChr in HEK293 cell line; format: cell-based
[22] = molecular target: T3, Neuronal acetylcholine receptor subunit alpha-7; assay: Displacement of [3H]methyllycaconitine from human alpha-7 in tsA201 cells coexpressed with 5HT3A receptor; format: cell-based
Target sequence in this assay (P36544 whole entry): as the sequence (P36544 whole entry) above

cells = format: functional, cell-based; conditions: Homo sapiens, HEK293
[23] = molecular target: T4, Glycine receptor subunit alpha-1 (Homo sapiens, UniProt P23415); assay: Antagonist activity at human glycine alpha-1 receptor in HEK293 cells by FMP assay; format: functional, cell-based
T4 sequence (P23415 whole entry): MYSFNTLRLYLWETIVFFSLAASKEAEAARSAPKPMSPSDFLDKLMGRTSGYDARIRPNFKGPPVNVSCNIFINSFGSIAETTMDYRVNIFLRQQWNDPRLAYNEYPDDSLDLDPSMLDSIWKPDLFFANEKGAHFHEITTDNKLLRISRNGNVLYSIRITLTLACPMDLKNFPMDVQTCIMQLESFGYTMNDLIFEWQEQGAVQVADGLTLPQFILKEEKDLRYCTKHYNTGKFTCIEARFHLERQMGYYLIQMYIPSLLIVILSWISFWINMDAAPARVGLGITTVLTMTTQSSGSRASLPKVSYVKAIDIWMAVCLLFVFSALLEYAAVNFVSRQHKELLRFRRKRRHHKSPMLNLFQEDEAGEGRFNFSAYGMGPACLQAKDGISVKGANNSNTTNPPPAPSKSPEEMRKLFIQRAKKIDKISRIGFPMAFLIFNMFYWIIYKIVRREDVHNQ

tsA201 [24] = assay: Displacement of [3H]methyllycaconitine from chimeric alpha-7nAChR Y93A mutant/5HT3A receptor in tsA201 cells; format: cell-based; conditions: Homo sapiens; method in brief: as §1
[25] = Displacement of [3H]methyllycaconitine from chimeric alpha-7nAChR D197A mutant/5HT3A receptor in tsA201 cells; format: cell-based, Homo sapiens; method in brief: as §1
[26] = molecular target: T3, Neuronal acetylcholine receptor subunit alpha-7; assay: Displacement of [3H]methyllycaconitine from chimeric alpha7nAChR/5HT3A in tsA201 cells; format: cell-based
Target sequence in this assay (P36544 23-502 limits assumed): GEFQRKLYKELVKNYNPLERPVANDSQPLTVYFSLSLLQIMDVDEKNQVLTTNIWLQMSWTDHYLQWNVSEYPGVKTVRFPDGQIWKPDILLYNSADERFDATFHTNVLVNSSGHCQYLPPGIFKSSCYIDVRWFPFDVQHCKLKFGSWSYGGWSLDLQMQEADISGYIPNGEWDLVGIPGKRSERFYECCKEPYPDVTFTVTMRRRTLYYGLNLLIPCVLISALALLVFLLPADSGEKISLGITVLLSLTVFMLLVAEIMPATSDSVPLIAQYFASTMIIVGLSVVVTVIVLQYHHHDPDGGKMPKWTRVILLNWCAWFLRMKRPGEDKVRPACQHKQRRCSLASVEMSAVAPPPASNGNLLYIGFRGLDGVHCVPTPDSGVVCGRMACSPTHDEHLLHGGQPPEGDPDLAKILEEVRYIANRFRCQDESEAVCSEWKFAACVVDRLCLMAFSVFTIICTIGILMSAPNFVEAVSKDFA

[27] = Displacement of [3H]methyllycaconitine from chimeric alpha7nAChR R79A mutant/5HT3A receptor R79A mutant in tsA201 cells; format: cell-based, Homo sapiens; method in brief: as §1
[28] = molecular target: T3, Neuronal acetylcholine receptor subunit alpha-7; assay: Antagonist activity at human alpha-7 nAChR in tsA201 cells coexpressed with Ric3 by FMP assay; format: functional, cell-based
Target sequence in this assay (P36544 whole entry): as the sequence (P36544 whole entry) above

## C[N+](C)(C)Cc1c2n(c3ccccc13)Cc1c(C[N+](C)(C)C)c3ccccc3n1C2.[I-].[I-]
[1]
  Ki: 5.2 µM
  pKi: 5.28
[2]
  Ki: 15 µM
  pKi: 4.82
[3]
  Ki: 1.1 µM
  pKi: 5.94
[4]
  Ki: > 100 µM
[4]; hek293
  pKi: < 4
[5]
  Ki: 7.2 µM
  pKi: 5.14
[6]
  Ki: 8.3 µM
  pKi: 5.08
[7]
  Ki: 0.43 µM
  pKi: 6.37
[8]; hek293
  pIC50: < 4
[8]; read-out: IC50
  IC50: > 100 µM
tsA201 [9]
  Activity: inactive
tsA201 [10]
  Activity: inactive
[11]
  Ki: 5.1 µM
  pKi: 5.29
[12]
  Ki: 2.4 µM
  pKi: 5.61
[13]
  Ki: 22 µM
  pKi: 4.66
[14]; hek293
  pIC50: < 4
[14]; read-out: IC50
  IC50: > 100 µM
[15]; read-out: Ki
  Ki: 1.3 µM
[15]; read-out: pKi (converted)
  Ki: 1.26 µM
[16]
  Ki: 6 µM
  pKi: 5.22
tsA201 [17]
  Activity: inactive
[18]
  Ki: > 100 µM
[18]; hek293
  pKi: < 4
tsA201 [19]
  Activity: inactive
[20]
  Ki: > 100 µM
[20]; read-out: Ki
  Ki: > 100 µM
[21]
  Ki: > 100 µM
[21]; hek293
  pKi: < 4
[22]; read-out: Ki
  Ki: 2.4 µM
[22]; read-out: pKi (converted)
  Ki: 2.51 µM
cells; read-out: IC50
  IC50: > 100 µM
cells; read-out: pIC50 (converted)
  IC50: > 100 µM
[23]
  IC50: > 100 µM
[23]; hek293
  pIC50: < 4
tsA201 [24]
  Activity: inactive
[25]
  Ki: 6.3 µM
  pKi: 5.2
[26]
  Ki: 4.42 µM
  pKi: 5.35
[27]
  Ki: 7.6 µM
  pKi: 5.12
[28]; read-out: IC50
  IC50: 30 µM
[28]; read-out: pIC50 (converted)
  IC50: 100 µM
